Data taken from the M2OR odorant receptor database.

What follows are compounds tested against T1, OR2M3 (Homo sapiens) (UniProt Q8NG83). Conditions: stereoisomer not certain.
T1 sequence (whole entry): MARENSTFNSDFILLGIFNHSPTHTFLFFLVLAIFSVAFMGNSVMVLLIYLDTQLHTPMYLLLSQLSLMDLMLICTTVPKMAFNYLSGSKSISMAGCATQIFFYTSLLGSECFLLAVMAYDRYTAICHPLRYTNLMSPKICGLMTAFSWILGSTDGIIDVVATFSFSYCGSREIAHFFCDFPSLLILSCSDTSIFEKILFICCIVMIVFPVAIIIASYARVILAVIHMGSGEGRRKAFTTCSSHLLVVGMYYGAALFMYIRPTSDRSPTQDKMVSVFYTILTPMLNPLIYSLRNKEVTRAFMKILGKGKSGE
In short: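 Transient luciferase assays in mammalian cell lines were common, though methods varied by source. The values come from published papers and their supplementary material, with extra details from the original authors when needed. Responsive refers to a measured signal the original authors judged statistically different from baseline, and non-responsive (inactive) to the remainder.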
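Note: active if original authors judged signal statistically different from baseline.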

| Structure (SMILES) | odorant receptor agonist call |
| --- | --- |
| Cc1cccc(C)c1O | inactive |
| CCC=CCCC=CC=O | inactive |
| CCC(C)C(=O)OC (configuration not stated) | inactive |
| CC(=O)OCCc1ccccc1 | inactive |
| CC(=O)C=CC1=C(C)CCCC1(C)C | inactive |
| CCOC(C)OCC | inactive |
| CCCC(=O)OCC | inactive |
| COc1cccc(OC)c1O | inactive |
| Cc1occc(=O)c1O | inactive |
| CCOC(=O)C(C)CC (configuration not stated) | inactive |
| CCC(=O)C1=NCCC1 | inactive |
| CCOC(=O)C=Cc1ccccc1 | inactive |
| CCCC(S)CCO (configuration not stated) | inactive |
| CCc1cccc(O)c1 | inactive |
| C=Cc1ccc(O)cc1 | inactive |
| CCC(C)c1nccnc1OC (configuration not stated) | inactive |
| CC(C)(S)CCOC=O | inactive |
| CCCc1ccc(O)c(OC)c1 | inactive |
| CCCCCc1ccccn1 | inactive |

| Structure (SMILES) | odorant receptor agonist call |
| --- | --- |
| C=CCSC | inactive |
| COc1ccc2ccc(=O)oc2c1 | inactive |
| CCC(=O)C(C)=O | inactive |
| CCCCC=CC=O | inactive |
| CC(=O)OCCC(C)C | inactive |
| CCC(=O)C(C)S (configuration not stated) | inactive |
| CCC=O | inactive |
| CCc1ncc(C)nc1CC | inactive |
| CCCCCC=CC=CC=O | inactive |
| C=C(C)c1ccc(C)cc1 | inactive |
| CCc1ccc(O)cc1 | inactive |
| CCCCCC(C)O (configuration not stated) | inactive |
| CCC=CCC=O | inactive |
| CSSSC | inactive |
| CCCCCC=CC=O | inactive |
| CC=CC(=O)C(C)CC (configuration not stated) | inactive |
| CCCCCCCCC=CC=O | inactive |
| CCCC(O)CC(=O)OCC (configuration not stated) | inactive |
